The structures appear in SMILES notation.

The series is described as follows: Toxicity liver stage against HepG2, at 10uM. It is filed as cell-based. Set-up: test concentration 10 uM, cell line HepG2-A16-CD81EGFP. The following applies: human, HepG2-A16-CD81EGFP cells; read-out: INHIBITION
The method, boiled down:
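Uninfected HepG2-A16-CD81EGFP cells, 3 × 10^3 per well, 1536-well, plated on prespotted compound at 10 μM final, parasite-free screening media added to match infected plates; puromycin 10 μM positive, DMSO 0.5% negative; run in parallel with 48 h PbLuc assay at 37 °C, 5% CO2; viability by CellTiter-Glo luminescence, normalized to controls.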
For `N#Cc1cccc(C(=O)Nc2ccc([C@@H](O)[C@H]3COCC(=O)N3)cc2)c1`, the cytotoxicity at 10 µM was -4.25%. On to `O=C(c1cc(CC2(NC3CCCCC3)COC2)no1)N1CCCCC1`, for which the cytotoxicity at 10 µM turned out to be 7.65%. `CCCNC(=O)CCC(=O)n1nc(C)c2ccccc21`: the cytotoxicity at 10 µM turned out to be 1.23%. As for `O=c1[nH]c2c(-c3ccccn3)nsc2c(=O)n1CC1CCCO1` (configuration not stated), the figure is 9.26%; as for `O=C(CC1CCCC1)NCCS(=O)(=O)N1CCN(c2ccccn2)CC1`, 0.766%; as for `Cc1ccc(S(=O)(=O)N2CCC(S(=O)(=O)c3nncn3C)CC2)cc1C`, -6.9%. As for `CN(C)c1ccc2c(c1)CN(C(=O)c1ccnnc1)C2c1cnco1` (configuration not stated), the figure is 0.841%; as for `COC[C@H]1CCC[C@]12CN(S(=O)(=O)c1cccs1)CCO2`, -1.34%; as for `O=C(c1ccoc1)N1CCC2(C1)CN(c1ncc(F)cn1)C2`, -0.472%. As for `Cc1ccc(CN2CC[C@H]3OCC[C@@H](C(=O)NCC4CC4)[C@@H]3C2)o1`, the figure is 0.951%; as for `CCN1C[C@H]2CCN(C(=O)NC)CC[C@H]2S1(=O)=O`, 4%; as for `CC(C)n1[nH]c(=O)c2c1NC(=O)CC2c1ccc(C#N)cc1` (configuration not stated), 3.92%. With `CC(C)(C)n1ncc2c1NC(=O)CC2c1ccc(C#N)cc1` (configuration not stated), the cytotoxicity at 10 µM was -1.26%.

`Clc1ccc2nncc(N3CCCCC3)c2c1`: the cytotoxicity at 10 µM was -4.34%. As for `Cc1nn(C)c2c(N3CCC(C)CC3)nc(C3CC3)nc12`, the figure is 7.59%. For `Cn1nc(C(=O)N2CCOCC2)cc1C(=O)Nc1ncc(Cl)cc1Cl` the value was 12.5%. For `CS(=O)(=O)N1CCN(C(=O)c2cncs2)CC(C(N)=O)C1` (configuration not stated) the value was 2.9%; for `CN(C(=O)c1ccc(C#N)cc1)c1nnc(C2CCOC2)s1` (configuration not stated), 0.36%. `O=C(NCCNC1CCCC1)c1cccs1`: the cytotoxicity at 10 µM is -0.579%. For the compound `Fc1ccccc1-c1nccnc1C1CCCNC1` (configuration not stated), the cytotoxicity at 10 µM is -25.7%. For `COCCN1CCCC(Cc2ccc(N3CCOCC3)nn2)C1` (configuration not stated), the cytotoxicity at 10 µM was -17.9%. As for `Cc1ccc(-c2cc(N)c(=O)n(C(C)C(=O)NCC3CCCCC3)n2)s1` (configuration not stated), the figure is -13.9%; as for `Cc1noc(C)c1-c1cncc(C2CCCN2Cc2cc[nH]n2)n1` (configuration not stated), 13%; as for `CS(=O)(=O)c1ccc(NC(=O)NCc2ccc(F)cc2)cn1`, 15.4%. For `CCOc1ccc(NC(=O)c2oc(CC)cc2C)cc1CO` the value was 2.05%; for `Cc1cccc(-c2ccc(C(=O)N3CCN(C(C)C)CC3)c(=O)[nH]2)c1`, -3.27%. As for `COCCS(=O)(=O)N(Cc1ccsc1)c1ccccc1`, the figure is -4.76%; as for `Cn1cnc(S(=O)(=O)N2CCCCc3ccccc32)c1`, -4.62%. As to `CCCS(=O)(=O)NCc1ncc(C)c(OC)c1C`, the cytotoxicity at 10 µM was -12.9%. As for `CN(C)c1ncccc1N(C)C(=O)Cn1cc(-c2ccccc2)nn1`, the figure is -2.2%. For `CC(C)COc1cncc(N2CCCN(CC(F)(F)F)CC2)n1` the value was 4.29%; for `O=C(c1ccoc1)N(Cc1ccccn1)C1CC1`, -15%; for `OCC1CCCN1c1cc(NCCc2nccs2)ncn1` (configuration not stated), 4.58%. As for `CSCC(C)N(C)C(=O)c1nn(-c2ccc(F)cc2C)cc1O` (configuration not stated), the figure is 0.618%. For the compound `CN1CCC(N(C)C(=O)CSc2ccc(F)c(F)c2)C1=O` (configuration not stated), the cytotoxicity at 10 µM was -5.89%. For `Cc1cnn(C2CCCN(C(=O)c3c(C)oc(C)c3C)C2)c1` (configuration not stated) the value was 2.56%; for `Cc1n[nH]c(C(=O)N2CCCC(C)CC2)c1Br` (configuration not stated), -1.74%.

For `Cc1cc(NCc2cccc(C#N)c2)ccc1C(N)=O`, the cytotoxicity at 10 µM was determined as 10.1%. Regarding `COCCc1noc(CNC(C)(CO)C2CCCCC2)n1` (configuration not stated), the cytotoxicity at 10 µM was determined as 7.88%. As for `CCCn1cc(NC(=O)c2cccc3cccnc23)ccc1=O`, the figure is -4.73%; as for `COc1ccc(C)cc1NS(=O)(=O)c1ccc(CCNC(C)=O)s1`, 0.549%; as for `NC(=O)C1CCCN1Cc1ccccc1NC(=O)Cc1cccc(F)c1` (configuration not stated), 7.31%.

With `CCOCc1nnc(NCc2cccnc2)o1`, the cytotoxicity at 10 µM is 10.9%.

Consider `CN(CC(F)(F)F)C(=O)Cn1cc(NC(=O)C(C)(C)C)cn1`, for which the cytotoxicity at 10 µM came to 3.04%. For the compound `CC(O)CN1CCN(C(=O)c2cnn(-c3ccccc3F)c2)CC1` (configuration not stated), the cytotoxicity at 10 µM was -6.81%.

`CC(C)(C)C(=O)NCCC(=O)NC(C)(C)c1ccc2c(c1)OCCO2`: the cytotoxicity at 10 µM is -1.22%.

Turning to `CC(C)Oc1ccc(CN2CCC(Cc3nnc(CO)n3C)CC2)cc1`, the cytotoxicity at 10 µM stood at 1.24%. For `COc1ccccc1CN1C(=O)O[C@@H]2CN(CC3CC3)C[C@@H]21` the value was 1.35%. For `CNc1ncc(CN(C)C(=O)CCc2[nH]nc3c2CCCC3)cn1` the value was 3.8%. As for `O=C(NCCSc1ccccc1)[C@H]1CNC[C@@H](C(=O)N2CCOCC2)C1`, the figure is -3.03%; as for `CCOc1ccccc1C(C(=O)O)N(C)Cc1nnc(C)o1` (configuration not stated), -9.77%; as for `CCN1CCC(NN2CCN(C)CC2)CC1`, 0.935%.

Take `O=C1CCC2(CCOC2)CN1CCCOc1cccnc1` (configuration not stated): the cytotoxicity at 10 µM was -16.1%. As for `CCCc1ccc(CN2CCC3(CCC(=O)N(CCO)C3)CC2)o1`, the figure is -6.29%; as for `Cc1ccc(Cl)c(C(C(=O)O)N(C)Cc2cnn(C)c2)c1` (configuration not stated), -11%; as for `O=C(c1cnc2ccccn12)N1CCCC(c2ccn[nH]2)C1` (configuration not stated), -5.28%.

With `COCCN1CCC(CN(C)c2ncnc3c2c(C)nn3C)C1` (configuration not stated), the cytotoxicity at 10 µM was -5.16%. For `CN(Cc1ccccc1Cl)C(=O)c1cc(CN2CCC(O)CC2)on1` the value was 0.0227%.

For `Cc1ccc2nc(C3CCCN3Cc3nnc(C)s3)[nH]c2c1` (configuration not stated), the cytotoxicity at 10 µM was -2.82%. As for `Cc1cnn(C2(C(=O)O)CCN(Cc3oc4ccccc4c3C)CC2)c1`, the cytotoxicity at 10 µM was -5.87%. For `Cc1oc(C(=O)O)cc1S(=O)(=O)Nc1cc(Br)ccc1F` the value was -3.46%. As for `Cc1noc(NC(=O)c2ccc(C#N)cc2)n1`, the figure is -5.32%. Regarding `CNc1nc(CNC(=O)Nc2cccc(CN(C)C)c2)cs1`, the cytotoxicity at 10 µM was -8.04%. For `NC(=O)C1CCN(C(=O)c2ccn(-c3cccc(Cl)c3)n2)C1` (configuration not stated) the value was -0.433%; for `Cc1ccc(C(=O)NS(=O)(=O)c2cc(F)ccc2F)c(=O)[nH]1`, -1.73%. `COCc1ccccc1CNC(=O)CN1CCCC1c1noc(C)n1` (configuration not stated): the cytotoxicity at 10 µM was 1.13%.

Take `Cc1nc(CCNCc2c(C)nn(C)c2N2CCOCC2)cs1`: the cytotoxicity at 10 µM is -11.5%. As for `COc1c(C)cnc(CN2CCCC(Cn3nc(C)nc3C)C2)c1C` (configuration not stated), the figure is 2.37%. For `Cc1n[nH]c(C2CN(C(=O)c3cc4c(s3)CCCC4)CCO2)n1` (configuration not stated) the value was -14.9%; for `Cc1cc(C(=O)N2CCN(Cc3ccsc3)CC2)c(C)n1C1CC1`, -1.94%. For `Cc1ccc(CNC(=O)CN2CCCCC2Cn2cncn2)s1` (configuration not stated) the value was 1.8%; for `Cn1cnc2c1CCN(CCCS(=O)(=O)c1ccccc1)C2`, -7.54%; for `Cc1cnn(CC2CN(CCc3cccs3)CCO2)c1` (configuration not stated), -14.2%. On to `Cc1cnn(C2CN(Cc3nc(-c4ccco4)no3)C2)c1`, for which the cytotoxicity at 10 µM was -14.6%. For `Cc1n[nH]c(C)c1C1COCCN1C(=O)c1ccccc1` (configuration not stated) the value was -3.94%; for `O=C(COc1ccc(C(F)(F)F)cc1)NS(=O)(=O)c1cccnc1`, -7.44%. For the compound `Cn1cc(-c2nc(CN3CCN(CCO)CC3)cs2)cn1`, the cytotoxicity at 10 µM is -2.66%. For `Cc1cnn(CC2CCCCN2CCn2cncn2)c1` (configuration not stated) the value was 6.26%. For `Cn1ccc(C(=O)NCc2ccc(N3CCCC3)nc2)cc1=O` the value was 0.12%; for `Fc1cccc(-c2nc(CN3CCOC(Cn4cccn4)C3)co2)c1` (configuration not stated), -5.6%. For `c1ccc(-n2ncc(CN3CCCC3Cn3cccn3)n2)cc1` (configuration not stated) the value was -2.73%; for `COc1ccc(C(=O)N(C)Cc2nnc3ccccn23)c(OC)c1`, -3.03%. `CNC(=O)c1ccc(CN2CCC(N(C)Cc3noc(C)n3)C2)cc1` (configuration not stated): the cytotoxicity at 10 µM worked out at 5.56%.

As to `CNCc1ccc(OCc2ccc3c(c2)OCCO3)cc1`, the cytotoxicity at 10 µM worked out at 1.61%. For `CCNC(=O)[C@@H]1CCCN1[C@@H](C(=O)NC)c1ccccc1` the value was 7.77%; for `Cn1nc(C2CCCN(Cc3cccs3)C2)c2nccnc21` (configuration not stated), 4.2%. As to `COc1ncnc2c1CCN(Cc1cccs1)CC2`, the cytotoxicity at 10 µM is 8.55%.

Take `Cc1csc(CN2CC[C@H]3C[C@H](c4nc(C)no4)O[C@@H]3C2)n1`: the cytotoxicity at 10 µM is -3.35%.

Regarding `O=C([C@H]1COC[C@H]2CN(c3ncc(F)cn3)C[C@H]21)N1CCOCC1`, the cytotoxicity at 10 µM is -5.58%.

As to `CCc1ncnc2c1CCN(C(=O)c1ccccn1)CC2`, the cytotoxicity at 10 µM is 2.43%.

For `Cc1ccc(NC(=O)c2nc3c(s2)CCCN3C(=O)C2CC2)cn1`, the cytotoxicity at 10 µM came out at 10.5%.

With `O=C([C@H]1CC[C@@H]2[C@@H](CCN2Cc2nccs2)O1)N1CCOCC1`, the cytotoxicity at 10 µM is -0.891%. As for `CS(=O)(=O)N1CCC2(CC1)NCCn1c(-c3ccccc3)cnc12`, the figure is 3.61%. For `CNC(=O)[C@@H](c1ccccc1)N1CCC[C@H]1C(=O)NCc1cccnc1` the value was 2.38%; for `CC(=O)N1CC(=O)N(c2ccccc2)CC12CCN(Cc1nccs1)C2` (configuration not stated), -2.23%. As for `COCCOCC1(CNCc2ccc(OC)cc2)C[C@@H](O)[C@@H](O)C1` (some centres not stated), the figure is -7.46%; as for `Cc1cc(C(=O)NC2CCC3(CCC(=O)N3CC3CC3)CC2)no1` (configuration not stated), -0.39%.

The values are drawn from ChEMBL document CHEMBL4513216, “Probing the Open Global Health Chemical Diversity Library for Multistage-Active Starting Points for Next-Generation Antimalarials” (ACS Infect Dis, 2020).
